Laboratory results from ChEMBL document CHEMBL1759978, “Synthesis and biological evaluation of fatty acyl ester derivatives of 2',3'-didehydro-2',3'-dideoxythymidine” (Bioorg Med Chem Lett, 2011).
Active and inactive are the calls of the source. No cut-off for these calls is given here.

Columns and labels:
[1] = test system: Human immunodeficiency virus 1; experiment: Antiviral activity against Human immunodeficiency virus 1 BAL by MAGI assay; format: functional, organism-based
HeLa = experiment: Cytotoxicity against human HeLa P4/R5 cells by MTS assay; format: cell-based; details: read-out: EC50 (the source's name)
[2] = test system: Human immunodeficiency virus 1; experiment: Antiviral activity against Human immunodeficiency virus 1 3B infected in human SupT1 cells by cell-associated transmission assay; format: functional, organism-based; details: SUP-T1
Homo sapiens [3] = species on record: Homo sapiens; experiment: Spermicidal activity against human sperm assessed as immobolizing sperm treated for 10 mins by microscopy relative to control; format: functional
[4] = test system: Human immunodeficiency virus 1; experiment: Antiviral activity against Human immunodeficiency virus 1 3B by MAGI assay; format: functional, organism-based
Homo sapiens [5] = species on record: Homo sapiens; experiment: Spermicidal activity against human sperm assessed as sperm tail response at 1 mg/ml for 10 mins by microscopy relative to control; format: functional
CCRF-CEM [6] = experiment: Cellular uptake in human CCRF-CEM cells at 10 uM after 1 hr by real time fluorescence microscopy; format: ADME, cell-based
How it was run: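 Live CCRF-CEM cells were incubated 1 h with 10 of the fluorescein-labelled conjugates, with DMSO and free 5(6)-carboxyfluorescein as controls, then imaged by fluorescence light microscopy.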

CCRF-CEM [7] = experiment: Cellular uptake in human CCRF-CEM cells at 10 uM after 1 to 8 hrs by flow cytometry; format: ADME, cell-based
How it was run: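 CCRF-CEM T lymphoblastoid cells grown to 70% confluency, then exposed to 10 of the fluorescein-tagged conjugates for 1, 2, 4 and 8 h, with DMSO and free 5(6)-carboxyfluorescein as controls. Uptake was read by flow cytometry in the FITC channel as the mean fluorescence of 10,000 cells, in triplicate.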

[8] = test system: Human immunodeficiency virus 1; experiment: Antiviral activity against Human immunodeficiency virus 1 infected in human CEM-SS cells assessed as inhibition of viral replication; format: functional, organism-based; details: Human immunodeficiency virus 1, CEM-SS
CCRF-CEM [9] = experiment: Cellular uptake in human CCRF-CEM cells at 10 uM after 1 to 8 hrs measured after 5 mins trypsin wash off by flow cytometry relative to control; format: ADME, cell-based

Row | SMILES | EC50 [1] | EC50 [2] | EC50 [4] | Drug uptake (CCRF-CEM [6]) | Drug uptake (CCRF-CEM [7]) | EC50 [8] | Drug uptake (CCRF-CEM [9]) | CC50 (HeLa) | Activity (Homo sapiens [3]) | Activity (Homo sapiens [5])
1 | Cc1cn([C@H]2C=C[C@@H](COC(=O)CCCCCCCCCCCN=[N+]=[N-])O2)c(=O)[nH]c1=O | 3.1 µM | 22.4 µM | 6.7 µM |  |  |  |  | > 200 µM | inactive | inactive
2 | CCSCCCCCCCCCCCC(=O)OC[C@@H]1C=C[C@H](n2cc(C)c(=O)[nH]c2=O)O1 | 5.8 µM | 46.5 µM | 14.4 µM |  |  |  |  | > 200 µM | inactive | inactive
3 | CCSCCCCCCCCCCCC(=O)O |  |  |  |  |  | 9.4 µM |  |  |  | 
4 | CCCCCCCCCCCCCC(=O)OC[C@@H]1C=C[C@H](n2cc(C)c(=O)[nH]c2=O)O1 | 12.4 µM | > 230 µM | 78.3 µM |  |  |  |  | > 200 µM | inactive | inactive

More lines, main results first:

Row | EC50 [1] | EC50 [2] | EC50 [4] | Drug uptake (CCRF-CEM [6]) | Drug uptake (CCRF-CEM [7]) | EC50 [8] | Drug uptake (CCRF-CEM [9]) | SMILES | CC50 (HeLa) | Activity (Homo sapiens [3]) | Activity (Homo sapiens [5])
5 | 28.1 µM | 136 µM | 26.8 µM |  |  |  |  | Cc1cn([C@H]2C=C[C@@H](CO)O2)c(=O)[nH]c1=O [STAVUDINE] |  |  | 
6 |  |  |  | Not Active | Not Active |  |  | Cc1cn([C@H]2C=C[C@@H](COC(=O)CCNC(=O)c3ccc(-c4c5ccc(=O)cc-5oc5cc(O)ccc45)c(C(=O)O)c3)O2)c(=O)[nH]c1=O |  |  | 
7 |  |  |  | Not Active |  |  |  | O=C(O)c1ccc2c(c1)C1(OC2=O)c2ccc(O)cc2Oc2cc(O)ccc21 |  |  | 
8 |  |  |  | Active | Active |  | Active | Cc1cn([C@H]2C=C[C@@H](COC(=O)CCCCCCCCCCCNC(=O)c3ccc(-c4c5ccc(=O)cc-5oc5cc(O)ccc45)c(C(=O)O)c3)O2)c(=O)[nH]c1=O |  |  | 
9 | 2.3 µM | > 206 µM | 14.9 µM |  |  |  |  | Cc1cn([C@H]2C=C[C@@H](COC(=O)CCCCCCCCCCCBr)O2)c(=O)[nH]c1=O | > 200 µM |  | 
